This is an account of results in ChEMBL document CHEMBL1150362, “Synthesis and in vitro evaluation of a library of modified endomorphin 1 peptides” (Bioorg Med Chem, 2008).

Data set [1] in a line: (§1) Apparent permeability from apical to basolateral side of the human Caco-2 membrane. The class given is ADME, cell-based. A general note: Caco-2 monolayers are a common model of the intestinal barrier.
A short description of data set [2]: (§2) Metabolic stability assessed as half life in human Caco-2 cell homogenate. Type of data set: ADME, Colon. Conditions: Caco-2 cell homogenate.
Data set [3] has as its target T1, Mu-type opioid receptor (Homo sapiens, UniProt P35372). Kind of data set: Agonist activity at mu opioid receptor in human SHSY5Y cells assessed as inhibition of forskolin-stimulated cAMP production at 100 nM. Type of data set: functional, cell-based. Also noted: scale not given: the % may be the effect or the level left. The following applies: SH-SY5Y. The method in brief:
(§3)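 SH-SY5Y cells (endogenous mu and delta opioid receptors, passages 10-20) grown in 96-well plates to 80% confluence. Peptides applied in DMEM with 30 μM forskolin for 30 min at 37°C. Lysed cells read by cAMP enzyme immunoassay (TMB, 450 nm) against a 0-3.2 pmol standard curve, expressed relative to the maximal forskolin response. Three experiments in triplicate; IC50 from concentration-response curves.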
A general note: Changes in cAMP serve as a functional read-out for many G protein-coupled receptors.

The target of data set [4] is T1, Mu-type opioid receptor. Nature of the data set: Displacement of [3H]DAMGO from mu opioid receptor in human SHSY5Y cells. Type of data set: cell-based, SH-SY5Y. The method in brief:
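Intact SH-SY5Y cells in 24-well plates were pre-incubated in binding buffer (50 mM Tris pH 7.4, 2% BSA). Incubated with 100 pM [3H]DAMGO plus unlabelled competitor (7 concentrations, 10 pM-1 μM) for 60 min at 37°C. Nonspecific binding defined with 1 μM DAMGO. Cells washed, dissolved in 1 M NaOH and counted by scintillation. Triplicates on at least three plates; Ki from one-site competition fits.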
For orientation: Displacement assays read how much labelled ligand stays bound in the presence of the test substance.

In data set [5] the target is Delta-type opioid receptor (Rattus norvegicus, UniProt P33533). Nature of the data set: Displacement of […] from delta opioid receptor in rat brain membrane. Type of data set: cell membranes.
Delta-type opioid receptor, sequence (P33533 whole entry): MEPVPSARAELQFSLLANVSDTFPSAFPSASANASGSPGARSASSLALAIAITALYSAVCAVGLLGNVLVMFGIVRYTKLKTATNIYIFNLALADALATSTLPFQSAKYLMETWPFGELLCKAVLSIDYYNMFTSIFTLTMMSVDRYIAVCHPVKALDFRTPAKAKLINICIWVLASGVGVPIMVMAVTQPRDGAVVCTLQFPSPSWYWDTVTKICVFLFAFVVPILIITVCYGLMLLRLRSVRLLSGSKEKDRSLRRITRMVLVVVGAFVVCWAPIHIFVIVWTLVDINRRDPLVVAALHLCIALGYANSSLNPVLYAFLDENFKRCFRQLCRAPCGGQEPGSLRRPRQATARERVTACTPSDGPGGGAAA
For another data set, the species on record is Rattus norvegicus. Nature of the data set: Selectivity for rat mu opioid receptor over rat delta opioid receptor. The method in brief:
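Ratio Kiδ/Kiμ, with both Ki values from competitive displacement binding on prepared rat brain P2 synaptosome membranes. The μ site was labelled with [3H]DAMGO. Ki values are given as mean ± SE, n = 3-4.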

The target in data set [6] is T1, Mu-type opioid receptor. Kind of data set: Agonist activity at mu opioid receptor in human SHSY5Y cells assessed as inhibition of forskolin-stimulated cAMP production. Type of data set: functional, cell-based, SH-SY5Y. An outline of the steps:
as §3

Data set [7] deals with Mu-type opioid receptor (Rattus norvegicus, UniProt P33535). Nature of the data set: Displacement of [3H]DAMGO from mu opioid receptor in rat brain membrane. Type of data set: cell membranes.
Mu-type opioid receptor (Rattus norvegicus, UniProt P33535), sequence (P33535 whole entry): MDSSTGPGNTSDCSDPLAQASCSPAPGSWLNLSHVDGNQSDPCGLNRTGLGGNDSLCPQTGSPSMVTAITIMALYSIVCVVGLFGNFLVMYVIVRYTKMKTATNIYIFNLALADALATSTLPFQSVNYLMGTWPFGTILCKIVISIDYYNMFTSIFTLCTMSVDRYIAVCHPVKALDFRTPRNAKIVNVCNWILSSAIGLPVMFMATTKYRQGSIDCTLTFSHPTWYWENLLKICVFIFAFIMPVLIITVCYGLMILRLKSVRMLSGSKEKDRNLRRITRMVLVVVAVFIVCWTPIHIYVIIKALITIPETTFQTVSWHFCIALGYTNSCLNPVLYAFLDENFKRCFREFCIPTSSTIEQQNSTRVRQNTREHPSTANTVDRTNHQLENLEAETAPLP
Data set [8] concerns Caco-2. The data set is described as §1. The class given is ADME, cell-based.
The test system of data set [9] is Caco-2. Described as §2. The class given is ADME, Colon. Conditions: Caco-2.

*1 amine or outer side, *2 acyl side, *3 side chain or, on linkers, in order; H or OH if unused. Where a SMILES comes first, the peptide text is derived from it. [ ]: non-standard residue; d: D form. The star is where a group is joined. ξ: configuration not given here. NH(β-D-Glc) = OC[C@H]1O[C@@H](N*)[C@H](O)[C@@H](O)[C@@H]1O; X1 = NC(=O)[C@H]1O[C@@H](N*)[C@H](O)[C@@H](O)[C@@H]1O; ξGly(nC16H33) = CCCCCCCCCCCCCCCCC(N)C(=O)O; Dmt = Cc1cc(O)cc(C)c1C[C@H](N)C(=O)O; ξGly(decyl) = CCCCCCCCCCC(N)C(=O)O; Suc = O=C(CCC(=O)[*:2])[*:1]; ξAoc(2) = CCCCCCC(N)C(=O)O

T1 sequence (P35372 whole entry): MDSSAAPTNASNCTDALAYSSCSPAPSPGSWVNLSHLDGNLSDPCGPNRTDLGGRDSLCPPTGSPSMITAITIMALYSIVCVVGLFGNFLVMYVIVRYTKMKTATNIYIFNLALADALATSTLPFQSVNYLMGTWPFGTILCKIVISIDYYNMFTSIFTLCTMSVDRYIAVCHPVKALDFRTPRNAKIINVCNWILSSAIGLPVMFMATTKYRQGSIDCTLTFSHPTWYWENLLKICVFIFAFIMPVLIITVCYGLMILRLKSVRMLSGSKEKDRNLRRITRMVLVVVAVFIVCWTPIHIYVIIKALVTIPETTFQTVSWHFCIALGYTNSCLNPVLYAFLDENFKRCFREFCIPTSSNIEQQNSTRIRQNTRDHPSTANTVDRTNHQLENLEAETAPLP

With `CCCCCCC(NC(=O)[C@H](Cc1ccccc1)NC(=O)[C@H](Cc1c[nH]c2ccccc12)NC(=O)[C@@H]1CCCN1C(=O)[C@@H](N)Cc1ccc(O)cc1)C(N)=O` (stereo partly drawn) (H-YPWF[ξAoc(2)]-NH2), in data set [1], the apical-to-basolateral permeability (Papp A→B) (in general, the apparent permeability from the apical to the basolateral side of a cell layer) turned out to be 0.823 ×10⁻⁶ cm/s. In [2], the half-life – broadly, how long it takes for the measured level to halve – was 3.5 min. Also, the Activity at Mu-type opioid receptor [3] turned out to be 15.9%. Besides, the Ki (commonly the equilibrium dissociation constant of an inhibitor or competing ligand from its target) on Mu-type opioid receptor [4] worked out at 121 nM.
Regarding `CCCCCCC(N)C(=O)N[C@@H](Cc1ccc(O)cc1)C(=O)N1CCC[C@H]1C(=O)N[C@@H](Cc1c[nH]c2ccccc12)C(=O)N[C@@H](Cc1ccccc1)C(N)=O` (stereo partly drawn), the Papp A→B in data set [1] was determined as 3.54 ×10⁻⁶ cm/s. The Ki in data set [5] amounted to 1760 nM; at Mu-type opioid receptor [4] it was 2.15 nM; at Mu-type opioid receptor [7], 2.86 nM. Further, the half-life in data set [2] was determined as 23.2 min. Also, the Activity at Mu-type opioid receptor [3] was 65.4%. The Ratio Ki in the data set filed under Rattus norvegicus was 614. In addition, on Mu-type opioid receptor [6], the IC50 (as a rule, the concentration at which inhibition is half-maximal) was 26.3 nM.
For `NC(=O)[C@H]1O[C@@H](NC(=O)[C@H](Cc2ccccc2)NC(=O)[C@H](Cc2c[nH]c3ccccc23)NC(=O)[C@@H]2CCCN2C(=O)[C@@H](N)Cc2ccc(O)cc2)[C@H](O)[C@@H](O)[C@@H]1O`, the half-life in data set [2] came out at 4.3 min. Besides, the Activity on Mu-type opioid receptor [3] came to 31.5%. In addition, the affinity at Mu-type opioid receptor [4], expressed as Ki, was 151 nM.
For `Cc1cc(O)cc(C)c1C[C@H](N)C(=O)N1CCC[C@H]1C(=O)N[C@@H](Cc1c[nH]c2ccccc12)C(=O)N[C@@H](Cc1ccccc1)C(N)=O` (stereo in doubt), the Papp with Caco-2 [8] worked out at 0.196 ×10⁻⁷ cm/s. In the data set on Caco-2 [9], the t1/2 is reported as 5 min.
In the case of `CCCCCCC(NC(=O)[C@H](Cc1ccccc1)NC(=O)[C@H](Cc1c[nH]c2ccccc12)NC(=O)[C@@H]1CCCN1C(=O)[C@H](Cc1ccc(O)cc1)NC(=O)CCC(=O)N[C@@H]1O[C@H](CO)[C@@H](O)[C@H](O)[C@H]1O)C(N)=O` (stereo partly drawn) ({NH(β-D-Glc)-Suc}-YPWF[ξAoc(2)]-NH2), the Papp A→B in [1] turned out to be 1.14 ×10⁻⁶ cm/s. The half-life in [2] was found to be 33 min. The Ki at Mu-type opioid receptor [4] came out at 266 nM.
`CCCCCC[C@H](N)C(=O)N[C@@H](Cc1ccc(O)cc1)C(=O)N1CCC[C@H]1C(=O)N[C@@H](Cc1c[nH]c2ccccc12)C(=O)N[C@@H](Cc1ccccc1)C(N)=O`: the half-life in data set [2] amounted to 23.8 min. The affinity on Mu-type opioid receptor [4] corresponds to a Ki of 3.02 nM.
For `Cc1cc(O)cc(C)c1C[C@H](N)C(=O)N1CCC[C@H]1C(=O)N[C@@H](Cc1c[nH]c2ccccc12)C(=O)N[C@@H](Cc1ccccc1)C(N)=O` (stereo in doubt; 13) [listing 1 of 2 here], in the data set filed under Rattus norvegicus, the Ratio Ki is 75.
With `NC(=O)[C@H](Cc1ccccc1)NC(=O)[C@H](Cc1c[nH]c2ccccc12)NC(=O)[C@@H]1CCCN1C(=O)[C@H](Cc1ccc(O)cc1)NC(=O)CCC(=O)N[C@@H]1O[C@H](CO)[C@@H](O)[C@H](O)[C@H]1O`, the apparent permeability from apical to basolateral (Papp A→B) in data set [1] came to 0.545 ×10⁻⁶ cm/s. In addition, the values for the Ki (in [5]; on Mu-type opioid receptor [4]; on Mu-type opioid receptor [7]) were 6320 nM, 115 nM and 115 nM, respectively. Besides, in data set [2], the half-life stood at 38 min. Moreover, in the data set listed under Rattus norvegicus, the Ratio Ki stood at 55.
Regarding `CCCCCCCCCCC(N)C(=O)N[C@@H](Cc1ccc(O)cc1)C(=O)N1CCC[C@H]1C(=O)N[C@@H](Cc1c[nH]c2ccccc12)C(=O)N[C@@H](Cc1ccccc1)C(N)=O` (stereo partly drawn) (H-[ξGly(decyl)]YPWF-NH2), the Papp A→B in data set [1] worked out at 1.24 ×10⁻⁶ cm/s. The Ki in data set [5] stood at 836 nM; on Mu-type opioid receptor [4], 15.4 nM; on Mu-type opioid receptor [7] it was 14.8 nM. In addition, at Mu-type opioid receptor [3], the Activity came out at 55.4%. For the same molecule, the Ratio Ki in the data set filed under Rattus norvegicus turned out to be 56.
With `Cc1cc(O)cc(C)c1C[C@H](N)C(=O)N1CCC[C@H]1C(=O)N[C@@H](Cc1c[nH]c2ccccc12)C(=O)N[C@@H](Cc1ccccc1)C(N)=O` (stereo in doubt; 13) [listing 2 of 2 here], in the data set on Caco-2 [8], the Papp was 5.04 ×10⁻⁷ cm/s. The Ki in [5] was determined as 5 nM; at Mu-type opioid receptor [4] it was 0.059 nM; at Mu-type opioid receptor [7], 0.067 nM. In addition, the t1/2 in the data set with Caco-2 [9] is listed as 13.5 min. On Mu-type opioid receptor [6], the IC50 came to 0.43 nM.
For `CCCCCC[C@@H](N)C(=O)N[C@@H](Cc1ccc(O)cc1)C(=O)N1CCC[C@H]1C(=O)N[C@@H](Cc1c[nH]c2ccccc12)C(=O)N[C@@H](Cc1ccccc1)C(N)=O`, the half-life in data set [2] came to 23.8 min. At Mu-type opioid receptor [4], this molecule returned a Ki of 2.92 nM.
`NC(=O)[C@H](Cc1ccccc1)NC(=O)[C@H](Cc1c[nH]c2ccccc12)NC(=O)[C@@H]1CCCN1C(=O)[C@@H](N)Cc1ccc(O)cc1` [ENDOMORPHIN-1]: the Papp A→B in [1] worked out at 0.447 ×10⁻⁶ cm/s.
As to `CCCCCCC(N)C(=O)N[C@@H](Cc1ccc(O)cc1)C(=O)N1CCC[C@H]1C(=O)N[C@@H](Cc1c[nH]c2ccccc12)C(=O)N[C@@H](Cc1ccccc1)C(=O)N[C@@H]1O[C@H](C(N)=O)[C@@H](O)[C@H](O)[C@H]1O` (stereo partly drawn) (H-[ξAoc(2)]YPWF-X1), in [1], the Papp A→B was 1.62 ×10⁻⁶ cm/s. For the same molecule, in [2], the half-life worked out at 75 min. Also, the Activity at Mu-type opioid receptor [3] stood at 36.2%. Also, the Ki at Mu-type opioid receptor [4] was 148 nM.
In the case of `CCCCCCC(N)C(=O)N[C@@H](Cc1c(C)cc(O)cc1C)C(=O)N1CCC[C@H]1C(=O)N[C@@H](Cc1c[nH]c2ccccc12)C(=O)N[C@@H](Cc1ccccc1)C(N)=O` (stereo partly drawn) (H-[ξAoc(2)][Dmt]PWF-NH2), the Activity on Mu-type opioid receptor [3] came out at 84.3%. Besides, the IC50 at Mu-type opioid receptor [6] was found to be 0.32 nM. The molecule further had a Ki at Mu-type opioid receptor [4] of 0.081 nM.
For the molecule `CCCCCCCCCCC(NC(=O)[C@H](Cc1ccccc1)NC(=O)[C@H](Cc1c[nH]c2ccccc12)NC(=O)[C@@H]1CCCN1C(=O)[C@@H](N)Cc1ccc(O)cc1)C(N)=O` (stereo partly drawn) (H-YPWF[ξGly(decyl)]-NH2), the apparent permeability from apical to basolateral (Papp A→B) in data set [1] was 0.416 ×10⁻⁶ cm/s.
Take `CCCCCCCCCCCCCCCCC(N)C(=O)N[C@@H](Cc1ccc(O)cc1)C(=O)N1CCC[C@H]1C(=O)N[C@@H](Cc1c[nH]c2ccccc12)C(=O)N[C@@H](Cc1ccccc1)C(N)=O` (stereo partly drawn) (H-[ξGly(nC16H33)]YPWF-NH2): the Activity at Mu-type opioid receptor [3] amounted to 48.4%.
